Measured values gathered from unrelated publications.
Compare with care: the assays were run in different laboratories.
Target: Myosin light chain kinase (MYLK3, Homo sapiens, UniProt Q32MK0)
Residues used in one study (Q32MK0 1-819): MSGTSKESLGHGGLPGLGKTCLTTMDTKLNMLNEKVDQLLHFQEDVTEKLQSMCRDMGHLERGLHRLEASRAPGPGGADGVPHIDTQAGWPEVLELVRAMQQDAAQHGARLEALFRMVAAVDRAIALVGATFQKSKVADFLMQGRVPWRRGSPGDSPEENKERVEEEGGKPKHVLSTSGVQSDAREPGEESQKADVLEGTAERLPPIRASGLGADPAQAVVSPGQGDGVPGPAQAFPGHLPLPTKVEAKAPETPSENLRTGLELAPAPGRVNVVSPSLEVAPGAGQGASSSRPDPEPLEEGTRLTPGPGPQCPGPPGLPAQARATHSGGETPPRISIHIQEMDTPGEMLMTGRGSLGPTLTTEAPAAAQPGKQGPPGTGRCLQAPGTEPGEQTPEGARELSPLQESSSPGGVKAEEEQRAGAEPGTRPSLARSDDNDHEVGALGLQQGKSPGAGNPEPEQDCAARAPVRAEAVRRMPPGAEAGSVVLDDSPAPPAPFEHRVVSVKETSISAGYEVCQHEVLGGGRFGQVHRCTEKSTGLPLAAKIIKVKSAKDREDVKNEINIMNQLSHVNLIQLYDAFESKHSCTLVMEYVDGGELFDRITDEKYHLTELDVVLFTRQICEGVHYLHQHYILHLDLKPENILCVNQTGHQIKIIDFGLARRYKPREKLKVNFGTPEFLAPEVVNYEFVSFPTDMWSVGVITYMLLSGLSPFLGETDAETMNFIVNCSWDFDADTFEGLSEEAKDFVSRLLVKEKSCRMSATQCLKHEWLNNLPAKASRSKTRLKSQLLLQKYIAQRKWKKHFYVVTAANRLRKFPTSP

Structure (SMILES)	assay	setting	quantity	value
Cc1ccc(C(=O)Nc2ccc(CN3CCN(C)CC3)c(C(F)(F)F)c2)cc1C#Cc1cnc2cccnn12	enzyme activity, inhibitor	23.5 nM	remaining activity	99%
CC(C)(C)c1nc2c(s1)c1nc(N)ncc1c1ccc(NS(=O)(=O)c3c(F)cccc3F)c(F)c12	enzyme activity, inhibitor, radiometric	1 µM	remaining activity	93%
O=C(Nc1cnn(-c2csc(C(=O)NC3COC3)c2)c1)Nc1ccccc1Cl	enzyme activity, inhibitor	5 µM	remaining activity	95.1%
Cc1cnn2ncc(-c3ccnc(N(C)C)n3)c2c1	binding	1 µM	remaining binding	96%
CC(C)(O)[C@H]1CC[C@H](Nc2ccc3ncc(-c4cccc(C(F)(F)F)c4)n3n2)CC1	enzyme activity, inhibitor	1 µM	remaining activity	100%
O=C1CCc2cc(Nc3cc(OC4CCOCC4)c([N+](=O)[O-])cc3Cl)ccc2N1	cell-free assay, competition with immobilised ligand	1 µM	remaining binding	100%
Nc1ncnc2occ(-c3ccc(NC(=O)Nc4cc(C(F)(F)F)ccc4F)cc3)c12	cell-free assay, inhibitor	20 µM	remaining signal	0.15%
CO[C@@H](C)c1c(Nc2ccc([C@@H](N(C)C(=O)C3CCS(=O)(=O)CC3)C(F)(F)F)cc2)cnc2cc(Cl)nn12	cell-free assay, competition with immobilised ligand	1 µM	remaining binding	87%
F[C@@H]1CCN(c2nccc(-c3cnn4ncccc34)n2)C1	binding	1 µM	remaining binding	100%
CC(C)(C)c1nc(-c2cccc(NS(=O)(=O)c3c(F)cccc3F)c2F)c(-c2ccnc(N)n2)s1	enzyme activity, inhibitor, radiometric	1 µM	remaining activity	100%
